Test results: ChEMBL document CHEMBL1629604, “Targeting type III secretion in Yersinia pestis” (Antimicrob Agents Chemother, 2009)
The source made the active and inactive calls. The rule behind the calls is not given here.

Key:
Yersinia pestis [1] = assay: (§1) Inhibition of T3SS-mediated YopM secretion in Yersinia pestis JG401 after 2 hrs by Western blotting
HeLa [2] = assay: Inhibition pCD1 positive Yersinia pestis JG153 T3SS-mediated morphological changes in human HeLa cells after 3 hrs; assay type: cell-based
Yersinia pestis [3] = assay: (§2) Inhibition of T3SS-mediated YopH secretion in Yersinia pestis JG401 after 2 hrs by Western blotting
Yersinia pestis [4] = assay: (§3) Inhibition of T3SS-mediated YopD secretion in Yersinia pestis JG401 after 2 hrs by Western blotting
Yersinia pestis [5] = assay: Toxicity in Yersinia pestis JG153 assessed as growth inhibition at 60 uM measured 6 mins intervals for 24 hrs; assay type: organism-based
HeLa [6] = assay: Cytotoxicity against human HeLa cells assessed as cell rounding up to 60 uM after 3 hrs; assay type: cell-based
Method in brief: (§4)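 HeLa monolayers seeded 1 day before at 1×10^5 cells/well in DMEM with 3% heat-inactivated FBS. Compound applied, cells incubated 37°C for 3 h. Monolayer disruption scored by microscopy as rounding and as percentage of cells detached from the plate.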

HeLa [7] = assay: Cytotoxicity against human HeLa cells assessed as cell detachment up to 60 uM after 3 hrs; assay type: cell-based; method in brief: as §4
HeLa [8] = assay: Cytotoxicity against human HeLa cells assessed as LDH release up to 60 uM after 3 hrs; assay type: cell-based
Method in brief: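 HeLa cells seeded 1 day before in DMEM with 3% heat-inactivated FBS, then exposed to compound up to 60 μM at 37°C for 2–3 h. LDH in supernatant measured by kit. 0.1% Triton X-100 lysis gave the maximum and untreated cells the baseline; % cytotoxicity was calculated relative to both. Mean of three independent assays.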

Yersinia pestis [9] = assay: Inhibition of translocation of YopE::Bla fusion from pMM85 expressing Yersinia pestis JG153 to human HeLa cells at 80 uM after 3 hrs by fluorescence microscopic analysis; assay type: functional, organism-based
Escherichia coli = assay: Inhibition of T3SS-mediated Tir secretion in enteropathogenic Escherichia coli KC14 harboring pKC17 at after 2 hrs by Western blotting
Yersinia pestis [10] = assay: Inhibition of T3SS-mediated YopD secretion in Yersinia pestis JG401 at up to 60 uM after 2 hrs by Western blotting
Yersinia pestis [11] = assay: Inhibition of T3SS-mediated YopD secretion in Yersinia pestis JG401 at 15 uM after 2 hrs by Western blotting
Yersinia pestis [12] = assay: Inhibition of T3SS-mediated YopM secretion in Yersinia pestis JG401 t up to 60 uM after 2 hrs by Western blotting
Yersinia pestis [13] = assay: Inhibition of translocation of YopE::Bla fusion from pMM85 expressing Yersinia pestis JG153 to human HeLa cells at 40 uM after 3 hrs by fluorescence microscopic analysis; assay type: functional
[14] = as §1
[15] = as §2
[16] = as §3

Cc1ccc(CSc2nc(C(=O)O)ccc2C#N)cc1
inhibition (Yersinia pestis [1]): Dose-dependent effect | inhibition (HeLa [2]): Dose-dependent effect | inhibition (Yersinia pestis [3]): Dose-dependent effect | inhibition (Yersinia pestis [4]): Dose-dependent effect | Activity (Yersinia pestis [5]): Non-toxic | Activity (HeLa [6]): Non-toxic | Activity (HeLa [7]): Non-toxic | Activity (HeLa [8]): Non-toxic | inhibition (Yersinia pestis [9]): inactive | inhibition (Escherichia coli; concentration not given here): 96%

O=C(N/N=C/c1cc(Br)cc(Br)c1O)c1ccc([N+](=O)[O-])cc1
Activity (Yersinia pestis [5]): Toxic

Cc1ccc(-c2nn(-c3ccccc3)cc2C2CC(c3cccs3)=NN2C(=O)CCCC(=O)O)cc1 (stereo unspecified)
inhibition (Yersinia pestis [1]): Dose-dependent effect | inhibition (HeLa [2]): Dose-dependent effect | inhibition (Yersinia pestis [3]): Dose-dependent effect | inhibition (Yersinia pestis [4]): Dose-dependent effect | Activity (Yersinia pestis [5]): Non-toxic | Activity (HeLa [6]): Non-toxic | Activity (HeLa [7]): Non-toxic | Activity (HeLa [8]): Non-toxic | inhibition (Yersinia pestis [9]): inactive | INCC50 (Escherichia coli): inactive

O=C(Nc1cccc(C2=NCCN2)c1)Nc1cccc(C2=NCCN2)c1
inhibition (Yersinia pestis [1]): Dose-dependent effect | inhibition (HeLa [2]): Dose-dependent effect | inhibition (Yersinia pestis [3]): Dose-dependent effect | inhibition (Yersinia pestis [10]): inactive | inhibition (Yersinia pestis [11]): 50% | inhibition (Yersinia pestis [4]): Dose-dependent effect | inhibition (Yersinia pestis [12]): inactive | inhibition (Yersinia pestis [9]): Active | inhibition (Escherichia coli; concentration not given here): 81%

O=C(Nc1cccc(C2=NCCN2)c1)Nc1cccc(C2=NCCN2)c1 [IMIDOCARB]
Activity (Yersinia pestis [5]): Non-toxic | Activity (HeLa [6]): Non-toxic | Activity (HeLa [7]): Non-toxic | Activity (HeLa [8]): Non-toxic

O=C(Nc1cccc(C2=NCCN2)c1)Nc1cccc(C2=NCCN2)c1 [IMIDOCARB DIPROPIONATE]
inhibition at 40 µM (Yersinia pestis [13]): 50%

Cc1cc(O)ccc1Sc1ccc(O)cc1C
IC50 [14]: 10 µM | inhibition (Yersinia pestis [1]): Dose-dependent effect | IC50 [15]: 10 µM | inhibition (Yersinia pestis [3]): Dose-dependent effect | IC50 [16]: 10 µM | inhibition (Yersinia pestis [4]): Dose-dependent effect | Activity (Yersinia pestis [5]): Non-toxic | Activity (HeLa [6]): Toxic | Activity (HeLa [7]): Toxic | Activity (HeLa [8]): Toxic | inhibition (Escherichia coli): inactive
